Test results published in ChEMBL document CHEMBL3813598, “Development of hydroxy-based sphingosine kinase inhibitors and anti-inflammation in dextran sodium sulfate induced colitis in mice” (Bioorg Med Chem, 2016).
Active and inactive are the calls of the source. The calls are words filed in the database; no cut-off is given here.

How the values were obtained:
Sphingosine kinase 1 [1] = biological target: T1, Sphingosine kinase 1 (Homo sapiens, UniProt Q9NYA1); assay: Inhibition of GST-tagged full length human recombinant SPHK1 expressed in baculovirus using sphingosine as substrate preincubated for 10 mins measured after 1 hr by ADP-quest assay
T1 sequence (Q9NYA1 whole entry): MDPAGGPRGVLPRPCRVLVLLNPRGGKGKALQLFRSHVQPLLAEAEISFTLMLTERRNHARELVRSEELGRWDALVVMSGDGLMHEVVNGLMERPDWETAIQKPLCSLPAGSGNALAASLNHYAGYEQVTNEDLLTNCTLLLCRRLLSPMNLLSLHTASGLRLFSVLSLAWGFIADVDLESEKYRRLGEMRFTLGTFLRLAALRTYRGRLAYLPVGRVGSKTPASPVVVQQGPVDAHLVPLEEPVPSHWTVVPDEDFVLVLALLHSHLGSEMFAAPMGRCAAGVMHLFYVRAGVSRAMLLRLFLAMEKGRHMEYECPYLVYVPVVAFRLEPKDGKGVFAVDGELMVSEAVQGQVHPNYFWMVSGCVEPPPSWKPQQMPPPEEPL

Sphingosine kinase 2 [2] = biological target: T2, Sphingosine kinase 2 (Homo sapiens, UniProt Q9NRA0); assay: Inhibition of GST-tagged full length human recombinant SPHK2 expressed in baculovirus using sphingosine as substrate preincubated for 10 mins measured after 1 hr by ADP-quest assay
T2 sequence (Q9NRA0 whole entry): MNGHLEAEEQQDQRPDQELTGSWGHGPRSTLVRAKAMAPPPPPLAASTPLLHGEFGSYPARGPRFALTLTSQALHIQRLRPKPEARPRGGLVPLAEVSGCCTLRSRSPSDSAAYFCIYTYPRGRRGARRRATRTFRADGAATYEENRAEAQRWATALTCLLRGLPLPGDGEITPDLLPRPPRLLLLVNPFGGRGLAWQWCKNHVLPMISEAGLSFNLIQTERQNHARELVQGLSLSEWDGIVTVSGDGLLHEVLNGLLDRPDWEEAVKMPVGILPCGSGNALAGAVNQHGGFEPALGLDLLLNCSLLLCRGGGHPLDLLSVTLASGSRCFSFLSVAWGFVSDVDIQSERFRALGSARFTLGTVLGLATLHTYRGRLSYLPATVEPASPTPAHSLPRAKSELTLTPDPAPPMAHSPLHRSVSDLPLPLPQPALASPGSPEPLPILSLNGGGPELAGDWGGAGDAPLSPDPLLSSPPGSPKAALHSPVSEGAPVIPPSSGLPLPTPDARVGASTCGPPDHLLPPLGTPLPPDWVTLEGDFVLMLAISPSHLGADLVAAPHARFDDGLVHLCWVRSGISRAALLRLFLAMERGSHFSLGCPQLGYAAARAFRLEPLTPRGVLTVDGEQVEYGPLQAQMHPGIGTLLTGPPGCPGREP
Outline: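 Human recombinant SphK1 or SphK2 with sphingosine substrate and ATP, tested in 384-well format. Enzyme was preincubated with compound for 10 min, then the reaction ran at 28 °C for 1 h. ADP Quest reagents A and B were added for 30 min at room temperature. Fluorescence was read at Ex 530/Em 590 nm. Values are mean of n = 3 in triplicate.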

Sphingosine kinase 1 [3] = biological target: T1, Sphingosine kinase 1; assay: Inhibition of His-tagged full length human recombinant SPHK1 expressed in baculovirus infected fall armyworm Sf9 cell expression system using sphingosine as substrate by ADP-quest assay
Sphingosine kinase 2 [4] = biological target: T2, Sphingosine kinase 2; assay: Inhibition of His-tagged full length human recombinant SPHK2 expressed in baculovirus infected fall armyworm Sf9 cell expression system using sphingosine as substrate by ADP-quest assay
Mus musculus [5] = assay: Antiinflammatory activity in DSS- induced C57BL/6 mouse colitis model assessed as body weight at 50 mg/kg, ig after 10 days (reference value: 15.69 +/- 0.65 g); type: functional
Outline: (§1)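 Female C57BL/6 mice, 6–8 weeks, randomized into five groups. Colitis induced by 2.5% w/v DSS in drinking water for 5 days, then 5 days of normal water. Test agent given ip at 5 or 10 mg/kg, or 5-ASA ig at 50 mg/kg, until study end. Controls were water plus vehicle and DSS plus vehicle. Body weight recorded daily; colon length taken at sacrifice on day 10. Mean ± SD, n = 10.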

Mus musculus [6] = assay: Antiinflammatory activity in DSS- induced C57BL/6 mouse colon colitis model assessed as cellular infiltration of mononuclear macrophages/neutrophils at 50 mg/kg, ig after 24 hrs by hematoxylin/eosin staining based assay; type: functional, organism-based
Outline: (§2)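 Colitis induced in female C57BL/6 mice as 2.5% DSS in drinking water for 5 days, then 5 days of water. Dosing ip or 5-ASA ig until sacrifice at day 10. Colons fixed in 10% buffered formalin (pH 7.4) for at least 24 h. Sections scored for cellular infiltration, mucosal lesion and crypt damage to give a histologic score.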

Mus musculus [7] = assay: Antiinflammatory activity in DSS- induced C57BL/6 mouse colitis model assessed as colon length at 50 mg/kg, ig after 10 days (reference value: 45.68 +/- 1.34 mm); type: functional; outline: as §1
Mus musculus [8] = assay: Antiinflammatory activity in DSS- induced C57BL/6 mouse colon colitis model assessed as mucosal/submucosal lesion at 50 mg/kg, ig after 24 hrs by hematoxylin/eosin staining based assay; type: functional, organism-based; outline: as §2
Mus musculus [9] = assay: Antiinflammatory activity in DSS- induced C57BL/6 mouse colon colitis model assessed as degeneration/necrosis of crypt cells at 50 mg/kg, ig after 24 hrs by hematoxylin/eosin staining based assay; type: functional, organism-based; outline: as §2
Mus musculus [10] = assay: Antiinflammatory activity in DSS- induced C57BL/6 mouse colon colitis model assessed as inhibition of IL6 expression at 50 mg/kg, ig after 24 hrs by hematoxylin staining based assay; type: functional, organism-based
Outline: (§3)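 Colons come from the same DSS model, fixed in 10% buffered formalin for at least 24 h. Paraffin sections were deparaffinized. Antigen was retrieved in 10 mM sodium citrate with 0.1% Tween 20 at 100 °C for 20 min. Primary antibody was applied in PBS with 5% BSA and 10% goat serum, then HRP polymer at room temperature for 30 min. Detection was DAB with hematoxylin counterstain. IL-6 and COX-2 positive labeling was counted automatically. Mean ± SD.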

Mus musculus [11] = assay: Antiinflammatory activity in DSS- induced C57BL/6 mouse colon colitis model assessed as inhibition of COX2 expression at 50 mg/kg, ig after 24 hrs by hematoxylin staining based assay; type: functional, organism-based; outline: as §3
Mus musculus [12] = assay: Antiinflammatory activity in DSS- induced C57BL/6 mouse colitis model assessed as change in body weight at 50 mg/kg, ig after 7 days; type: functional, organism-based; outline: as §1

| Structure (SMILES) | IC50 (Sphingosine kinase 1 [1]) [µM] | IC50 (Sphingosine kinase 2 [2]) [µM] | also measured |
| --- | --- | --- | --- |
| COc1cccc(COc2cccc(/C=N/NC(=O)c3ccc(O)c(O)c3)c2)c1 | 5 | 4.6 |  |
| O=C(N/N=C/c1cccc(OCc2ccc(C(F)(F)F)cc2)c1)c1cc(O)c(O)c(O)c1 | 16.3 | 22.1 |  |
| COc1ccc(COc2cccc(/C=N/NC(=O)c3cc(O)c(O)c(O)c3)c2)cc1 | > 100 | > 100 |  |
| COc1cccc(COc2ccc(/C=N/NC(=O)c3ccc(O)cc3)cc2)c1 | > 100 | > 100 |  |
| O=C(NCc1ccc(O)c(O)c1)C12CC3CC(C1)CC(c1ccc(Cl)cc1)(C3)C2 |  |  | Ki (Sphingosine kinase 1 [3]): 3.2 µM; Ki (Sphingosine kinase 2 [4]): 4.2 µM |
| N#Cc1cccc(COc2cccc(/C=N/NC(=O)c3cc(O)c(O)c(O)c3)c2)c1 | 85.3 | > 100 |  |
| COc1cccc(COc2cccc(/C=N/NC(=O)c3cc(O)cc(O)c3)c2)c1 | > 100 | > 100 |  |
| COc1ccccc1COc1ccc(/C=N/NC(=O)c2cc(O)c(O)c(O)c2)cc1 | 18.4 | 26.6 |  |
| COc1cccc(COc2ccc(/C=N/NC(=O)c3ccc(O)c(O)c3)cc2)c1 | 25.3 | 10.1 |  |
| O=C(N/N=C/c1cccc(OCc2ccccc2Cl)c1)c1cc(O)c(O)c(O)c1 | 36.8 | 58.8 |  |
| O=C(N/N=C/c1ccc(OCc2ccccc2C(F)(F)F)cc1)c1cc(O)cc(O)c1 | > 100 | > 100 |  |
| Cc1cccc(COc2cccc(/C=N/NC(=O)c3cc(O)c(O)c(O)c3)c2)c1 | 52.1 | 78.7 |  |
| O=C(N/N=C/c1ccc(OCc2ccccc2C(F)(F)F)cc1)c1ccc(O)cc1 | > 100 | > 100 |  |
| COc1cccc(COc2cccc(/C=N/NC(=O)c3cccc(O)c3)c2)c1 | > 100 | > 100 |  |
| O=C(N/N=C/c1cccc(OCc2cccc(F)c2)c1)c1cc(O)c(O)c(O)c1 | > 100 | > 100 |  |
| Cc1ccccc1COc1cccc(/C=N/NC(=O)c2cc(O)c(O)c(O)c2)c1 | 63.2 | 81.2 |  |
| O=C(N/N=C/c1cccc(OCc2cccc(Cl)c2)c1)c1cc(O)c(O)c(O)c1 | > 100 | 67.4 |  |
| N#Cc1ccccc1COc1cccc(/C=N/NC(=O)c2cc(O)c(O)c(O)c2)c1 | 45.4 | 68.6 |  |
| O=C(N/N=C/c1cccc(OCc2ccc(F)cc2)c1)c1cc(O)c(O)c(O)c1 | > 100 | > 100 |  |
| O=C(N/N=C/c1ccc(OCc2ccccc2C(F)(F)F)cc1)c1cc(O)c(O)c(O)c1 | 15 | 15.1 |  |
| O=C(N/N=C/c1ccc(OCc2ccccc2C(F)(F)F)cc1)c1ccc(O)c(O)c1 | 16.5 | 11.4 |  |
| COc1cccc(COc2ccc(/C=N/NC(=O)c3cc(O)cc(O)c3)cc2)c1 | > 100 | > 100 |  |
| O=C(N/N=C/c1cccc(OCc2ccc(Cl)cc2)c1)c1cc(O)c(O)c(O)c1 | > 100 | 61.2 |  |
| Cc1ccc(COc2cccc(/C=N/NC(=O)c3cc(O)c(O)c(O)c3)c2)cc1 | 45.8 | 65.4 |  |
| Nc1ccc(O)c(C(=O)O)c1 [MESALAMINE] |  |  | Activity (Mus musculus [5]): 18.32 g; Activity (Mus musculus [6]): Active; Activity (Mus musculus [7]): 53.4 mm; Activity (Mus musculus [8]): Active; Activity (Mus musculus [9]): Active; inhibition (Mus musculus [10]): Active; inhibition (Mus musculus [11]): Active; Activity (Mus musculus [12]): inactive |
| O=C(N/N=C/c1ccc(OCc2ccc3ccccc3c2)cc1)c1cc(O)c(O)c(O)c1 | 20.6 | 30.2 |  |
| COc1ccc(COc2ccc(/C=N/NC(=O)c3cc(O)c(O)c(O)c3)cc2)cc1 | > 100 | > 100 |  |

| Structure (SMILES) | IC50 (Sphingosine kinase 1 [1]) [µM] | IC50 (Sphingosine kinase 2 [2]) [µM] | also measured |
| --- | --- | --- | --- |
| O=C(N/N=C/c1cccc(OCc2ccccc2F)c1)c1cc(O)c(O)c(O)c1 | > 100 | 98.9 |  |
| N#Cc1ccc(COc2ccc(/C=N/NC(=O)c3cc(O)c(O)c(O)c3)cc2)cc1 | 27.7 | 17.8 |  |
| O=C(N/N=C/c1cccc(OCc2cccc3ccccc23)c1)c1cc(O)c(O)c(O)c1 | 31.3 | 40.6 |  |
| O=C(N/N=C/c1ccc(OCc2ccccc2)cc1)c1cc(O)c(O)c(O)c1 | 22 | 28.5 |  |
| O=C(N/N=C/c1ccc(OCc2ccccc2C(F)(F)F)cc1)c1cccc(O)c1 | > 100 | > 100 |  |
| O=C(N/N=C/c1ccc(OCc2ccc(C(F)(F)F)cc2)cc1)c1cc(O)c(O)c(O)c1 | 37.4 | 15.6 |  |
| O=C(N/N=C/c1cccc(OCc2ccccc2C(F)(F)F)c1)c1cccc(O)c1 | > 100 | > 100 |  |
| CC(C)(C)c1ccc(COc2cccc(/C=N/NC(=O)c3cc(O)c(O)c(O)c3)c2)cc1 | 35.2 | 62.2 |  |
| O=C(N/N=C/c1cccc(OCc2ccccc2C(F)(F)F)c1)c1ccc(O)c(O)c1 | 15.5 | 13.8 |  |
| COc1ccccc1COc1cccc(/C=N/NC(=O)c2cc(O)c(O)c(O)c2)c1 | 20.5 | 19.5 |  |
| N#Cc1cccc(COc2ccc(/C=N/NC(=O)c3cc(O)c(O)c(O)c3)cc2)c1 | 45.8 | 22.6 |  |
| COc1cccc(COc2ccc(/C=N/NC(=O)c3cccc(O)c3)cc2)c1 | > 100 | > 100 |  |
| O=C(N/N=C/c1cccc(OCc2ccccc2)c1)c1ccc2[nH]cnc2c1 | > 100 | > 100 |  |
| N#Cc1ccccc1COc1ccc(/C=N/NC(=O)c2cc(O)c(O)c(O)c2)cc1 | > 100 | 44.5 |  |
| CCCCCCCCCCCCC/C=C/[C@@H](O)[C@H](CO)N(C)C [DIMETHYLSPINGOSINE] |  | 26.3 |  |
| COc1cccc(COc2cccc(/C=N/NC(=O)c3cc(O)c(O)c(O)c3)c2)c1 | 8.57 | 8.7 |  |
| CC(C)(C)c1ccc(COc2ccc(/C=N/NC(=O)c3cc(O)c(O)c(O)c3)cc2)cc1 | 40.5 | 43.3 |  |
| O=C(N/N=C/c1cccc(OCc2ccccc2)c1)c1cc(O)c(O)c(O)c1 | 40.2 | 26.3 |  |
| Cc1ccc(COc2ccc(/C=N/NC(=O)c3cc(O)c(O)c(O)c3)cc2)cc1 | 32.7 | 44.5 |  |
| O=C(N/N=C/c1cccc(OCc2cccc(C(F)(F)F)c2)c1)c1cc(O)c(O)c(O)c1 | > 100 | > 100 |  |
| O=C(N/N=C/c1cccc(OCc2ccccc2C(F)(F)F)c1)c1cc(O)cc(O)c1 | > 100 | > 100 |  |
| COc1cccc(COc2cccc(/C=N/NC(=O)c3ccc(O)cc3)c2)c1 | > 100 | > 100 |  |
| N#Cc1ccc(COc2cccc(/C=N/NC(=O)c3cc(O)c(O)c(O)c3)c2)cc1 | 69.4 | 35.1 |  |
| O=C(N/N=C/c1ccc(OCc2cccc(C(F)(F)F)c2)cc1)c1cc(O)c(O)c(O)c1 | 54.7 | 23.8 |  |
| O=C(N/N=C/c1cccc(OCc2ccccc2C(F)(F)F)c1)c1cc(O)c(O)c(O)c1 | 19.6 | 16.3 |  |
| O=C(N/N=C/c1cccc(OCc2ccccc2C(F)(F)F)c1)c1ccc(O)cc1 | > 100 | > 100 |  |
